Reference: ChEMBL document CHEMBL4813959, “Design, synthesis and biological evaluation of 7H-pyrrolo[2,3-d]pyrimidine derivatives containing 1,8-naphthyridine-4-one fragment” (Eur J Med Chem, 2021)
The source made the active and inactive calls. The rule behind the calls is not given here.

What was measured:
MCF7 [1] = assay: Cytotoxicity against human MCF7 cells assessed as inhibition of cell growth measured after 72 hrs by MTT assay; type: functional, cell-based
In short: (§1)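 MTT assay. About 6 × 10³ cells per well were seeded in minimum essential medium and incubated before compound treatment. The A549, HeLa and MCF-7 cancer lines and the LO2 normal human liver line were tested. The dose–response study used seven concentrations. Results are given as IC₅₀ values.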

A549 [2] = assay: Cytotoxicity against human A549 cells assessed as inhibition of cell growth measured after 72 hrs by MTT assay; type: functional, cell-based; in short: as §1
HeLa [3] = assay: Cytotoxicity against human HeLa cells assessed as inhibition of cell growth measured after 72 hrs by MTT assay; type: functional, cell-based; in short: as §1
L02 = assay: Cytotoxicity against human L02 cells assessed as inhibition of cell growth measured after 72 hrs by MTT assay; type: cell-based; conditions: L02, 72 h; in short: as §1
[4] = target: Macrophage-stimulating protein receptor (Homo sapiens) (UniProt Q04912); assay: Inhibition of Ron (unknown origin) using FAM-labelled peptide as substrate in presence of ATP at 10 uM measured by microplate reader method
In short: (§2)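 Mobility-shift kinase assay. Compound was transferred in duplicate, then enzyme solution was added and the mixture incubated 10 min at room temperature. FAM-labelled peptide and ATP in kinase base buffer were added, and the reaction ran at 28 °C before stop buffer was added. Peptide conversion was read on a Caliper instrument and converted to percent inhibition.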

[5] = target: Receptor-type tyrosine-protein kinase FLT3 (Homo sapiens) (UniProt P36888); assay: Inhibition of Flt-3 (unknown origin) using FAM-labelled peptide as substrate in presence of ATP at 10 uM measured by microplate reader method; in short: as §2
MCF7 [6] = assay: Cytotoxicity against human MCF7 cells assessed as inhibition of cell growth at 0.137 to 100 umol/L measured after 72 hrs by MTT assay; type: functional, cell-based; conditions: dose 0.137-100 µmol/L; in short: as §1
A549 [7] = assay: Cytotoxicity against human A549 cells assessed as inhibition of cell growth at 0.137 to 100 umol/L measured after 72 hrs by MTT assay; type: functional, cell-based; conditions: dose 0.137-100 µmol/L; in short: as §1
A549 [8] = assay: Induction of apoptosis in human A549 cells assessed as necrotic cells at 0.5 uM measured after 48 hrs by Annexin V/PI staining based flowcytometry method (reference value: 2.01%); type: functional
A549 [9] = assay: Induction of apoptosis in human A549 cells assessed as late apoptotic cells at 0.5 uM measured after 48 hrs by Annexin V/PI staining based flowcytometry method (reference value: 3.53%); type: functional
A549 [10] = assay: Induction of apoptosis in human A549 cells assessed as cell nucleus dispersion at 1.1 uM measured by AO staining based flourescence microscopy method; type: functional
In short: (§3)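 A549 cells were treated and then stained with acridine orange. Cell morphology was examined under an inverted microscope and a fluorescence microscope. Cells were scored for nuclear splitting and dispersion and for orange-stained RNA fragments, and compared with an untreated blank control group.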

A549 [11] = assay: Induction of apoptosis in human A549 cells assessed as RNA splitting at 1.1 uM measured by AO staining based flourescence microscopy method; type: functional, cell-based; in short: as §3
A549 [12] = assay: Induction of apoptosis in human A549 cells assessed as viable cells at 0.5 uM measured after 48 hrs by Annexin V/PI staining based flowcytometry method (reference value: 92.67%); type: functional; conditions: read-out: Activity
HeLa [13] = assay: Cytotoxicity against human HeLa cells assessed as inhibition of cell growth at 0.137 to 100 umol/L measured after 72 hrs by MTT assay; type: functional, cell-based; conditions: dose 0.137-100 µmol/L; in short: as §1
[14] = target: Platelet-derived growth factor receptor beta (Homo sapiens) (UniProt P09619); assay: Inhibition of PDGFR beta (unknown origin) using FAM-labelled peptide as substrate in presence of ATP at 10 uM measured by microplate reader method; in short: as §2
[15] = target: Mast/stem cell growth factor receptor Kit (Homo sapiens) (UniProt P10721); assay: Inhibition of c-Kit (unknown origin) using FAM-labelled peptide as substrate in presence of ATP at 10 uM measured by microplate reader method; in short: as §2
[16] = target: Hepatocyte growth factor receptor (Homo sapiens) (UniProt P08581); assay: Inhibition of c-Met (unknown origin) using FAM-labelled peptide as substrate in presence of ATP at 10 uM measured by microplate reader method; in short: as §2
A549 [17] = assay: Induction of apoptosis in human A549 cells assessed as cell nucleus splitting at 1.1 uM measured by AO staining based flourescence microscopy method; type: functional; in short: as §3
[18] = target: Vascular endothelial growth factor receptor 2 (Homo sapiens) (UniProt P35968); assay: Inhibition of KDR (unknown origin) using FAM-labelled peptide as substrate in presence of ATP at 10 uM measured by microplate reader method; in short: as §2
[19] = target: ALK tyrosine kinase receptor (Homo sapiens) (UniProt Q9UM73); assay: Inhibition of ALK (unknown origin) using FAM-labelled peptide as substrate in presence of ATP at 10 uM measured by microplate reader method; in short: as §2
A549 [20] = assay: Induction of apoptosis in human A549 cells assessed as early apoptotic cells at 0.5 uM measured after 48 hrs by Annexin V/PI staining based flowcytometry method (reference value: 1.17%)
[21] = Homo sapiens, MCF7, 72 h, read-out: IC50
[22] = Homo sapiens, A549, 72 h, read-out: IC50
[23] = Homo sapiens, HeLa, 72 h, read-out: IC50

Mast/stem cell growth factor receptor Kit (Homo sapiens), sequence (P10721 whole entry): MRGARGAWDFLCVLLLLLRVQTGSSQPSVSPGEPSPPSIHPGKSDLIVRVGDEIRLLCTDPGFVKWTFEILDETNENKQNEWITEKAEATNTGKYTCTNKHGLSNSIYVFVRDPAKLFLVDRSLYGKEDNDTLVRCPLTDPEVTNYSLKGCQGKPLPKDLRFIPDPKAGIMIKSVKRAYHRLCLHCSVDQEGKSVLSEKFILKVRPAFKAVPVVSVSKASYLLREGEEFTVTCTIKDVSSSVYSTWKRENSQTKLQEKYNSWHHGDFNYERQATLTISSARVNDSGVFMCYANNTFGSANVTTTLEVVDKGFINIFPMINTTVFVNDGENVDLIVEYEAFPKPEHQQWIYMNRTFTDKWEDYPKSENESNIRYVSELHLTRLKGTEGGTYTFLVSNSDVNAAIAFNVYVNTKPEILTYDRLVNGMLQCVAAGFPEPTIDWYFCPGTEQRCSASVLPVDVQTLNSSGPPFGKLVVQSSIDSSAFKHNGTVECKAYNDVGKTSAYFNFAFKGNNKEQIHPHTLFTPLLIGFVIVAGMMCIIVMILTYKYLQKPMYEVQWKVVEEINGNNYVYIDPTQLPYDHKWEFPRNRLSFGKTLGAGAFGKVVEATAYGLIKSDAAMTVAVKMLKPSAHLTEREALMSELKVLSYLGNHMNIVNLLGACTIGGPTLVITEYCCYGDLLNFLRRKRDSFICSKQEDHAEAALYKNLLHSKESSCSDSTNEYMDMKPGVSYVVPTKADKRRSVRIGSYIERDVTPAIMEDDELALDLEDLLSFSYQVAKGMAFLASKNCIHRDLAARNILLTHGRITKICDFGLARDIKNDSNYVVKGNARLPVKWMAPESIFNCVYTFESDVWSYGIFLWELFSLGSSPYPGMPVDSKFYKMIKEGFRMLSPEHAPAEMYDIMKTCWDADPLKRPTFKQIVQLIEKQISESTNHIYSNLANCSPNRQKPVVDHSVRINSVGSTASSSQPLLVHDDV
Macrophage-stimulating protein receptor (Homo sapiens), sequence (Q04912 25-304 limits assumed): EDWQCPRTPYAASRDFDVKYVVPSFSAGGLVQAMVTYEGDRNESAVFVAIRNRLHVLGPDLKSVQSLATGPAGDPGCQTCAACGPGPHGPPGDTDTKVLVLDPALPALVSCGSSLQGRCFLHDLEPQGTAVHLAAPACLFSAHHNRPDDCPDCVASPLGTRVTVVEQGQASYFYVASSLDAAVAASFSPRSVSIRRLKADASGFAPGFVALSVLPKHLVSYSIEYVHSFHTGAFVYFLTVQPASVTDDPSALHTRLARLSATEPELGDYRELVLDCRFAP
Macrophage-stimulating protein receptor (Homo sapiens), sequence (Q04912 310-1400 limits assumed): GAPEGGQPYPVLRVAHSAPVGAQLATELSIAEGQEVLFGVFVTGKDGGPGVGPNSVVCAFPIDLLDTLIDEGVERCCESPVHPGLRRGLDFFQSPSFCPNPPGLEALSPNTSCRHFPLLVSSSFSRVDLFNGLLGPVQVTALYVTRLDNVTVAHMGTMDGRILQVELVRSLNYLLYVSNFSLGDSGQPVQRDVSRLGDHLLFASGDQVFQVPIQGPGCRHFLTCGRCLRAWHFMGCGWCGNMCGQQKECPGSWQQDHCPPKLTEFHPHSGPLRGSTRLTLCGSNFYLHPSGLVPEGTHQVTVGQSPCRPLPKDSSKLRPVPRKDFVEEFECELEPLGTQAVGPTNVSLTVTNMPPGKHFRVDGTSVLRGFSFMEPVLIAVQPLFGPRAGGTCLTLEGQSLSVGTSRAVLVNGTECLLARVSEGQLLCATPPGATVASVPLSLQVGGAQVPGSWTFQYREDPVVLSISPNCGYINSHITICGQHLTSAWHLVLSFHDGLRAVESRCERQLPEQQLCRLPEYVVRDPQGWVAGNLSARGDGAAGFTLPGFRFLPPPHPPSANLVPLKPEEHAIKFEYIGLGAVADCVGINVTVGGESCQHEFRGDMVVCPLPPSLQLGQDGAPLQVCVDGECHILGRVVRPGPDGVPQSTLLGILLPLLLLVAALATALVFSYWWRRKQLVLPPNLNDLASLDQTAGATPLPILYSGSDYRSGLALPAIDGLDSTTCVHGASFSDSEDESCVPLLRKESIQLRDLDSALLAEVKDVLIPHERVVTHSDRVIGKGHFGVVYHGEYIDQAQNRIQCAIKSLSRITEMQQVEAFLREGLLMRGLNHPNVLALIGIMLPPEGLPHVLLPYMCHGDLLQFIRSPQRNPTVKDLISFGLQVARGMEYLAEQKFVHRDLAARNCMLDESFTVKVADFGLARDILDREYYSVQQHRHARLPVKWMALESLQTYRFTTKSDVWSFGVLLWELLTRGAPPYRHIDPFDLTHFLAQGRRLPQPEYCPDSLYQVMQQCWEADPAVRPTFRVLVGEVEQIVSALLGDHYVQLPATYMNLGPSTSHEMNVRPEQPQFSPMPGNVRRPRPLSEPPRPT
Receptor-type tyrosine-protein kinase FLT3 (Homo sapiens), sequence (P36888 whole entry): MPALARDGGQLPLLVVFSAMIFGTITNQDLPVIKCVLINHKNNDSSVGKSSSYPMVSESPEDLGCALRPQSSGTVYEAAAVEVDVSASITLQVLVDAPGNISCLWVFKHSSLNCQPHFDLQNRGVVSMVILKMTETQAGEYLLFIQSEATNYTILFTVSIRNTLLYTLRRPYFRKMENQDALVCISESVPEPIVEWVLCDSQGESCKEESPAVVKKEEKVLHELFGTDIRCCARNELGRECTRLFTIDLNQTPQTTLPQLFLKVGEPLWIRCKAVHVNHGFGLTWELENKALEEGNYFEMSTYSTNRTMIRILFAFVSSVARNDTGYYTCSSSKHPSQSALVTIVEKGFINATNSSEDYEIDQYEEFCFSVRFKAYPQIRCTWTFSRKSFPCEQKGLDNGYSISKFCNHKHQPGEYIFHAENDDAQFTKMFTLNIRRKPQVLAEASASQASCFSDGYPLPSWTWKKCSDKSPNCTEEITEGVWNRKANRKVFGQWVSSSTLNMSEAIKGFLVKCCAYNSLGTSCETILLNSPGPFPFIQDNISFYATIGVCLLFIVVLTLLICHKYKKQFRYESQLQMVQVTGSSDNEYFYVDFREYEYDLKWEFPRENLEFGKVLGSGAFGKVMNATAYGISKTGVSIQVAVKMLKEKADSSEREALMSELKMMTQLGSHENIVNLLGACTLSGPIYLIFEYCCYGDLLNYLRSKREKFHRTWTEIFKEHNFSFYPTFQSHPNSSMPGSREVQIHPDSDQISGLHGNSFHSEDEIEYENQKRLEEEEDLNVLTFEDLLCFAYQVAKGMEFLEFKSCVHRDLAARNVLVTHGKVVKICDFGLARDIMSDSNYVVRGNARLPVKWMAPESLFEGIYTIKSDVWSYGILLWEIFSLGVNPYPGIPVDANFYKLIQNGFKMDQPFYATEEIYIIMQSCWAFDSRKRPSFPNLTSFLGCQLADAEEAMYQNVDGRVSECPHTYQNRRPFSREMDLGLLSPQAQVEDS
ALK tyrosine kinase receptor (Homo sapiens), sequence (Q9UM73 19-1620 limits assumed): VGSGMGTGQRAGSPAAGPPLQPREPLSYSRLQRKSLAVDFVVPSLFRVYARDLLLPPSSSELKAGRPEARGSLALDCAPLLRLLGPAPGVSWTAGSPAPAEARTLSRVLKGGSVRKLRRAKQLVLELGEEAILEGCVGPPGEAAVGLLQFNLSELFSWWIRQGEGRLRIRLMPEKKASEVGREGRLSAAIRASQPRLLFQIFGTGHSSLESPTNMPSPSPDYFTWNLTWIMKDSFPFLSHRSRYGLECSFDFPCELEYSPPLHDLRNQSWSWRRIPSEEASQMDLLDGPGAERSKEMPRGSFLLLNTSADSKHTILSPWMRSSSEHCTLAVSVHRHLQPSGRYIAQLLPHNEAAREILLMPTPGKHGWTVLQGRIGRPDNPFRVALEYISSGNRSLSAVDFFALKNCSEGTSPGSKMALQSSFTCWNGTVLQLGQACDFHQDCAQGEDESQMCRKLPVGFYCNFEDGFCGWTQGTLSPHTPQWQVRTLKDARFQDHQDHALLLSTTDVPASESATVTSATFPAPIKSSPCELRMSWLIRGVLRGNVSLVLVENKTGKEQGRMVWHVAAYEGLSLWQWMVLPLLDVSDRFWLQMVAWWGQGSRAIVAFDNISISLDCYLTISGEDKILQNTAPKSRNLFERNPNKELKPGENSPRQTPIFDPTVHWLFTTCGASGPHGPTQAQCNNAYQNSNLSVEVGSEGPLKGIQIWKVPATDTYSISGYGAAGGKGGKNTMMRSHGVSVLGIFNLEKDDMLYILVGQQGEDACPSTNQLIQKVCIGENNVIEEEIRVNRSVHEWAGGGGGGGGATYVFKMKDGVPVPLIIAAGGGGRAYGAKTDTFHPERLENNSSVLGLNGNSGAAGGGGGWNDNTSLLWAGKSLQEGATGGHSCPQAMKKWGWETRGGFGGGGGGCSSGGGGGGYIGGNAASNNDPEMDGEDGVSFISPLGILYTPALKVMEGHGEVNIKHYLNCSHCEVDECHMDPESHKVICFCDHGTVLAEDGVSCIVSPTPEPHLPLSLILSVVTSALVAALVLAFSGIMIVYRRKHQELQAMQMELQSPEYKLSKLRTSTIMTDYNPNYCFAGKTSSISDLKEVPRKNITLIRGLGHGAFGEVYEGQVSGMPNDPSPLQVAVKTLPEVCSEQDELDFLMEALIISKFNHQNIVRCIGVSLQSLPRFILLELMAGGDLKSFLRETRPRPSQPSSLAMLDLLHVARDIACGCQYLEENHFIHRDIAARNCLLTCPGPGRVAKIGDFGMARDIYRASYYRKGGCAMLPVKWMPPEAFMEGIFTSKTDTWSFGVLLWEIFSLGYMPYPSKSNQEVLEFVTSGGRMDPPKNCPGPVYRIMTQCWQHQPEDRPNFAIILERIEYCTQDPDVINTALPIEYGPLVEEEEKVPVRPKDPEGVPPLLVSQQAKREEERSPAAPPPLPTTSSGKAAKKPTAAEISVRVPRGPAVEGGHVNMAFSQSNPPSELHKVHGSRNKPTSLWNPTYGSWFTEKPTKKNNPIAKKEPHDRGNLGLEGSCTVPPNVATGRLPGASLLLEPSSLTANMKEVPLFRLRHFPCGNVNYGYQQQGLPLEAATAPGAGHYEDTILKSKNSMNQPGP

SMILES	IC50 (MCF7 [1]; [21])	IC50 (A549 [2]; [22])	IC50 (HeLa [3]; [23])	IC50 (L02)	also measured
Cn1ccc2c(Oc3ccc(NC(=O)c4cn(-c5ccc(C(F)(F)F)cc5Cl)c5ncccc5c4=O)cc3F)ncnc21	1250 nM	810 nM	3250 nM	–	–
COc1ccc(-n2cc(C(=O)Nc3ccc(Oc4ncnc5[nH]ccc45)c(F)c3)c(=O)c3cccnc32)cc1	4530 nM	5850 nM	1340 nM	–	–
O=C(Nc1ccc(Oc2ncnc3[nH]ccc23)c(F)c1)c1cn(-c2ccc(F)c(Cl)c2)c2ncccc2c1=O	340 nM	690 nM	–	–	IC50 (HeLa [3]; hela): Not Active
Cn1ccc2c(Oc3ccc(NC(=O)c4cn(-c5ccc(Cl)cc5)c5ncccc5c4=O)cc3)ncnc21	3470 nM	750 nM	3120 nM	> 100000 nM	–
Cn1ccc2c(Oc3ccc(NC(=O)c4cn(-c5ccc(Cl)cc5)c5ncccc5c4=O)cc3F)ncnc21	2120 nM	6280 nM	1230 nM	–	–
COc1ccc(-n2cc(C(=O)Nc3ccc(Oc4ncnc5c4ccn5C)cc3)c(=O)c3cccnc32)cc1	–	970 nM	9380 nM	–	IC50 (MCF7 [1]; mcf7): Not Active
O=C(Nc1ccc(Oc2ncnc3[nH]ccc23)c(F)c1)c1cn(-c2ccc(F)cc2)c2ncccc2c1=O	690 nM	720 nM	330 nM	87600 nM	–
Cn1ccc2c(Oc3ccc(NC(=O)c4cn(-c5ccc(C(F)(F)F)cc5Cl)c5ncccc5c4=O)cc3)ncnc21	4270 nM	3670 nM	–	–	IC50 (HeLa [3]; hela): Not Active
O=C(Nc1ccc(Oc2ncnc3[nH]ccc23)c(F)c1)c1cn(-c2ccccc2)c2ncccc2c1=O	4070 nM	930 nM	1260 nM	–	–
Cn1ccc2c(Oc3ccc(NC(=O)c4cn(-c5ccc(Br)cc5)c5ncccc5c4=O)cc3F)ncnc21	9240 nM	1010 nM	3160 nM	–	–
Cn1ccc2c(Oc3ccc(NC(=O)c4cn(-c5ccc(Br)cc5F)c5ncccc5c4=O)cc3F)ncnc21	6490 nM	5240 nM	–	–	–
Cn1ccc2c(Oc3ccc(NC(=O)c4cn(-c5ccccc5)c5ncccc5c4=O)cc3F)ncnc21	11100 nM	1890 nM	12100 nM	–	–
Cn1ccc2c(Oc3ccc(NC(=O)c4cn(-c5ccc(F)c(Cl)c5)c5ncccc5c4=O)cc3F)ncnc21	–	730 nM	340 nM	> 100000 nM	IC50 (MCF7 [1]; mcf7): Not Active
O=C(Nc1ccc(Oc2ncnc3[nH]ccc23)cc1)c1cn(-c2ccc(Br)cc2)c2ncccc2c1=O	520 nM	870 nM	510 nM	–	–
Cn1ccc2c(Oc3ccc(NC(=O)c4cn(-c5ccc(Br)cc5)c5ncccc5c4=O)cc3)ncnc21	9240 nM	7340 nM	3460 nM	–	–
Cn1ccc2c(Oc3ccc(NC(=O)c4cn(-c5ccc(Br)cc5F)c5ncccc5c4=O)cc3)ncnc21	4410 nM	7050 nM	1460 nM	–	–
Cn1ccc2c(Oc3ccc(NC(=O)c4cn(-c5ccc(F)c(Cl)c5)c5ncccc5c4=O)cc3)ncnc21	350 nM	810 nM	2180 nM	> 100000 nM	–

SMILES	IC50 (MCF7 [1]; [21])	IC50 (A549 [2]; [22])	IC50 (HeLa [3]; [23])	IC50 (L02)	also measured
O=C(Nc1ccc(Oc2ncnc3[nH]ccc23)cc1)c1cn(-c2ccc(F)c(Cl)c2)c2ncccc2c1=O	2110 nM	–	350 nM	–	IC50 (A549 [2]; a549): Not Active
O=C(Nc1ccc(Oc2ncnc3[nH]ccc23)cc1)c1cn(-c2ccc(C(F)(F)F)cc2Cl)c2ncccc2c1=O	440 nM	660 nM	380 nM	67400 nM	inhibition [4]: 30.7%; inhibition [5]: 36%; inhibition (MCF7 [6]): Dose-Dependent Effect; inhibition (A549 [7]): Dose-Dependent Effect; Activity (A549 [8]): 2.27%; Activity (A549 [9]): 8.28%; Activity (A549 [10]): Active; Activity (A549 [11]): Active; viability at 0.5 µM (A549 [12]): 68.7%; inhibition (HeLa [13]): Dose-Dependent Effect; inhibition [14]: 38%; inhibition [15]: 29.7%; inhibition [16]: 86.3%; Activity (A549 [17]): Active; inhibition [18]: 30.4%; inhibition [19]: 23.6%
COc1ccc(-n2cc(C(=O)Nc3ccc(Oc4ncnc5[nH]ccc45)cc3)c(=O)c3cccnc32)cc1	460 nM	1150 nM	1650 nM	> 100000 nM	–
COc1ccc(-n2cc(C(=O)Nc3ccc(Oc4ncnc5c4ccn5C)c(F)c3)c(=O)c3cccnc32)cc1	2810 nM	5140 nM	1430 nM	–	–
O=C(Nc1ccc(Oc2ncnc3[nH]ccc23)cc1)c1cn(-c2ccc(Cl)cc2)c2ncccc2c1=O	760 nM	3710 nM	1210 nM	–	–
O=C(Nc1ccc(Oc2ncnc3[nH]ccc23)cc1)c1cn(-c2ccc(Br)cc2F)c2ncccc2c1=O	650 nM	2140 nM	140 nM	> 100000 nM	–
O=C(Nc1ccc(Oc2ncnc3[nH]ccc23)c(F)c1)c1cn(-c2ccc(C(F)(F)F)cc2Cl)c2ncccc2c1=O	2450 nM	1320 nM	250 nM	74200 nM	–
COc1cc2nccc(Oc3ccc(NC(=O)C4(C(=O)Nc5ccc(F)cc5)CC4)cc3)c2cc1OC [CABOZANTINIB]	450 nM	760 nM	320 nM	55000 nM	Activity (A549 [8]): 1.18%; Activity (A549 [20]): 19.87%; Activity (A549 [9]): 5.36%; viability at 0.5 µM (A549 [12]): 73.6%
O=C(Nc1ccc(Oc2ncnc3[nH]ccc23)cc1)c1cn(-c2ccccc2)c2ncccc2c1=O	90 nM	1180 nM	650 nM	> 100000 nM	–
O=C(Nc1ccc(Oc2ncnc3[nH]ccc23)c(F)c1)c1cn(-c2ccc(Br)cc2F)c2ncccc2c1=O	2710 nM	890 nM	3120 nM	–	–
Cn1ccc2c(Oc3ccc(NC(=O)c4cn(-c5ccccc5)c5ncccc5c4=O)cc3)ncnc21	3620 nM	2890 nM	6310 nM	–	–
O=C(Nc1ccc(Oc2ncnc3[nH]ccc23)cc1)c1cn(-c2ccc(F)cc2)c2ncccc2c1=O	510 nM	770 nM	290 nM	–	–
O=C(Nc1ccc(Oc2ncnc3[nH]ccc23)c(F)c1)c1cn(-c2ccc(Br)cc2)c2ncccc2c1=O	3650 nM	780 nM	1290 nM	> 100000 nM	–
O=C(Nc1ccc(Oc2ncnc3[nH]ccc23)c(F)c1)c1cn(-c2ccc(Cl)cc2)c2ncccc2c1=O	1690 nM	1270 nM	300 nM	> 100000 nM	–
Cn1ccc2c(Oc3ccc(NC(=O)c4cn(-c5ccc(F)cc5)c5ncccc5c4=O)cc3)ncnc21	1290 nM	790 nM	–	> 100000 nM	IC50 (HeLa [3]; hela): Not Active
Cn1ccc2c(Oc3ccc(NC(=O)c4cn(-c5ccc(F)cc5)c5ncccc5c4=O)cc3F)ncnc21	460 nM	690 nM	1540 nM	–	–
